Results reported in ChEMBL document CHEMBL1159121, “Synthesis, in vitro structure-activity relationship, and in vivo studies of 2-arylthiazolidine-4-carboxylic acid amides as anticancer agents” (Bioorg Med Chem, 2010).

What was measured:
[1] = test system: EKVX; assay: Growth inhibition of human EKVX cells; format: functional
[2] = test system: COLO 205; assay: Growth inhibition of human COLO205 cells; format: functional
[3] = test system: SF-539; assay: Growth inhibition of human SF539 cells; format: functional
[4] = test system: SF-295; assay: Growth inhibition of human SF295 cells; format: functional
[5] = Cytotoxicity against human fibroblasts after 48 hrs by SRB assay; format: cell-based; conditions: Fibroblast
Summary of the method: (§1)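 Melanoma lines and control fibroblasts grown at 37 °C, 5% CO2, then exposed to a wide concentration range for 48 h in round-bottom 96-well plates. Fixed with 10% TCA, stained with SRB, protein read at 560 nm. IC50 (50% growth inhibition versus untreated) obtained by nonlinear regression.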

[6] = test system: MOLT-4; assay: Growth inhibition of human MOLT4 cells; format: functional
[7] = test system: UACC-62; assay: Growth inhibition of human UACC62 cells; format: functional
[8] = test system: 786-0; assay: Growth inhibition of human 786-0 cells; format: functional
[9] = test system: SK-OV-3; assay: Growth inhibition of human SKOV3 cells; format: functional
[10] = test system: OVCAR-8; assay: Growth inhibition of human OVCAR8 cells; format: functional
[11] = test system: BT-549; assay: Growth inhibition of human BT549 cells; format: functional
[12] = test system: MDA-MB-435; assay: Growth inhibition of human MDA-MB-435 cells; format: functional
[13] = test system: M14; assay: Growth inhibition of human M14 cells; format: functional
[14] = test system: PC-3; assay: Growth inhibition of human PC3 cells; format: functional
[15] = test system: UACC-257; assay: Growth inhibition of human UACC257 cells; format: functional
[16] = test system: HOP-62; assay: Growth inhibition of human HOP62 cells; format: functional
[17] = test system: SN12C; assay: Growth inhibition of human SN12C cells; format: functional
[18] = test system: OVCAR-3; assay: Growth inhibition of human OVCAR-3 cells; format: functional
[19] = test system: HT-29; assay: Growth inhibition of human HT-29 cells; format: functional
[20] = test system: SW-620; assay: Growth inhibition of human SW620 cells; format: functional
[21] = test system: CCRF-CEM; assay: Growth inhibition of human CCRF-CEM cells; format: functional
[22] = test system: HCT-116; assay: Growth inhibition of human HCT116 cells; format: functional
[23] = test system: MDA-MB-231; assay: Growth inhibition of human MDA-MB-231 cells; format: functional
[24] = test system: SF-268; assay: Growth inhibition of human SF268 cells; format: functional
[25] = test system: NCI-H460; assay: Growth inhibition of human NCI-H460 cells; format: functional
[26] = test system: U-251; assay: Growth inhibition of human U251 cells; format: functional
[27] = test system: SNB-19; assay: Growth inhibition of human SNB19 cells; format: functional
[28] = test system: LOX IMVI; assay: Growth inhibition of human LOXIMVI cells; format: functional
[29] = Growth inhibition of human Hs 578T cells; format: functional
[30] = test system: HL-60(TB); assay: Growth inhibition of human HL-60(TB) cells; format: functional
[31] = test system: SK-MEL-28; assay: Growth inhibition of human SK-MEL-28 cells; format: functional
[32] = test system: SK-MEL-5; assay: Growth inhibition of human SK-MEL-5 cells; format: functional
[33] = test system: RXF 393; assay: Growth inhibition of human RXF393 cells; format: functional
[34] = test system: RH7777; assay: Cytotoxicity against rat RH7777 cells after 96 hrs by SRB assay; format: cell-based; conditions: RH7777, 96 h
Summary of the method: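 Prostate lines in RPMI1640/10% FBS; RH7777 in DMEM/10% FBS. Cells TCA-fixed, stained with 0.4% SRB, absorbance read at 540 nm. IC50 from nonlinear regression of % survival against concentration.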

[35] = test system: TK-10; assay: Growth inhibition of human TK10 cells; format: functional
[36] = test system: NCI-H322M; assay: Growth inhibition of human NCI-H322M cells; format: functional
[37] = Antiproliferative activity against mouse B16-F1 cells after 48 hrs by SRB assay; format: functional, cell-based; conditions: B16-F1, 48 h; summary of the method: as §1
[38] = Antiproliferative activity against human WM164 cells after 48 hrs by SRB assay; format: functional, cell-based; conditions: WM164, 48 h; summary of the method: as §1
[39] = test system: ACHN; assay: Growth inhibition of human ACHN cells; format: functional
[40] = test system: A498; assay: Growth inhibition of human A498 cells; format: functional
[41] = test system: NCI/ADR-RES; assay: Growth inhibition of human NCI/ADR-RES cells; format: functional
[42] = read-out: LC50 (the source's name)

CCCCCCCCCCCCCCCCNC(=O)[C@@H]1CSC(c2ccc(NC(C)=O)cc2)N1 (mixture of isomers)
GI50 [1]: 300 nM | TGI [1]: 880 nM | CC50 [1, 42]: 4110 nM | GI50 [2]: 1910 nM | CC50 [2, 42]: > 100000 nM | GI50 [3]: 260 nM | TGI [3]: 700 nM | CC50 [3, 42]: 2810 nM | GI50 [4]: 280 nM | TGI [4]: 1060 nM | CC50 [4, 42]: 4090 nM | IC50 [5]: 16000 nM | GI50 [6]: 150 nM | TGI [6]: 340 nM | CC50 [6, 42]: 790 nM | GI50 [7]: 1080 nM | TGI [7]: 2330 nM | CC50 [7, 42]: 50200 nM | GI50 [8]: 220 nM | TGI [8]: 420 nM | CC50 [8, 42]: 770 nM | GI50 [9]: 380 nM | TGI [9]: 1130 nM | CC50 [9, 42]: 3480 nM | GI50 [10]: 280 nM | TGI [10]: 730 nM | CC50 [10, 42]: > 100000 nM | GI50 [11]: 180 nM | TGI [11]: 330 nM | CC50 [11, 42]: 630 nM | GI50 [12]: 150 nM | TGI [12]: 300 nM | CC50 [12, 42]: 600 nM | GI50 [13]: 170 nM | TGI [13]: 330 nM | CC50 [13, 42]: 620 nM | GI50 [14]: 170 nM | TGI [14]: 340 nM | CC50 [14, 42]: 640 nM | GI50 [15]: 1480 nM | TGI [15]: 3160 nM | CC50 [15, 42]: 6710 nM | GI50 [16]: 200 nM | TGI [16]: 380 nM | CC50 [16, 42]: 700 nM | GI50 [17]: 350 nM | TGI [17]: 510 nM | CC50 [17, 42]: 740 nM | GI50 [18]: 220 nM | TGI [18]: 420 nM | CC50 [18, 42]: 790 nM | GI50 [19]: 230 nM | TGI [19]: 480 nM | CC50 [19, 42]: 1090 nM | GI50 [20]: 210 nM | TGI [20]: 430 nM | CC50 [20, 42]: 890 nM | GI50 [21]: 120 nM | TGI [21]: 400 nM | CC50 [21, 42]: 13000 nM | GI50 [22]: 180 nM | TGI [22]: 330 nM | CC50 [22, 42]: 600 nM | GI50 [23]: 180 nM | TGI [23]: 320 nM | CC50 [23, 42]: 590 nM | GI50 [24]: 160 nM | TGI [24]: 310 nM | CC50 [24, 42]: 600 nM | GI50 [25]: 190 nM | TGI [25]: 390 nM | CC50 [25, 42]: 790 nM | GI50 [26]: 180 nM | TGI [26]: 330 nM | CC50 [26, 42]: 620 nM | GI50 [27]: 190 nM | TGI [27]: 400 nM | CC50 [27, 42]: 820 nM | GI50 [28]: 140 nM | TGI [28]: 300 nM | CC50 [28, 42]: 830 nM | GI50 [29]: 180 nM | TGI [29]: 380 nM | CC50 [29, 42]: 780 nM | GI50 [30]: 170 nM | TGI [30]: 370 nM | CC50 [30, 42]: 790 nM | GI50 [31]: 130 nM | TGI [31]: 260 nM | CC50 [31, 42]: 520 nM | GI50 [32]: 750 nM | TGI [32]: 2130 nM | CC50 [32, 42]: 5130 nM | GI50 [33]: 200 nM | TGI [33]: 350 nM | CC50 [33, 42]: 620 nM | IC50 [34]: 6800 nM | GI50 [35]: 650 nM | TGI [35]: 2110 nM | CC50 [35, 42]: 5400 nM | GI50 [36]: 280 nM | TGI [36]: 850 nM | CC50 [36, 42]: 3220 nM | IC50 [37]: 2200 nM | IC50 [38]: 1100 nM | GI50 [39]: 210 nM | TGI [39]: 470 nM | CC50 [39, 42]: 1100 nM | GI50 [40]: 940 nM | TGI [40]: 2200 nM | CC50 [40, 42]: 4970 nM | GI50 [41]: 250 nM | TGI [41]: 520 nM | CC50 [41, 42]: 170 nM
